Laboratory results as given in ChEMBL document CHEMBL2396655, “Design, synthesis, and biological evaluation of (E)-N-aryl-2-arylethenesulfonamide analogues as potent and orally bioavailable microtubule-targeted anticancer agents” (J Med Chem, 2013).
pIC50: −log10 of the molar value. Active and inactive are the calls of the source. No cut-off for these calls is given here.

Columns and labels:
[1] = tested on: DU-145; assay: Cell cycle arrest in human DU145 cells assessed as accumulation at G2/M phase at 0.02 uM after 24 hrs by propidium iodide staining-based FACS flow cytometric analysis; assay type: functional
Procedure, shortened: (§1)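 DU145 cells were plated at 1.0×10⁶ per dish in DMEM/10% FBS and treated 24 h later with increasing concentrations. After 24 h, attached and floating cells were pooled and fixed in ice-cold 70% ethanol for at least 24 h. Cells were stained with propidium iodide (50 μg/mL) plus RNase A for 30 min at 37 °C, then read on a FACScan with cell-cycle modelling.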

[2] = tested on: DU-145; assay: Induction of apoptosis in human DU145 cells assessed as caspase activation at 10 to 20 nM after 24 to 72 hrs by Western blotting analysis; assay type: functional, cell-based
[3] = tested on: Mus musculus; assay: Volume of distribution at steady state in ICR mouse at 5 mg/kg, iv by LC-MS/MS analysis; assay type: ADME, organism-based; set-up: dose 5 mg/kg, route intravenous; settings: in vivo
Procedure, shortened: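 Male ICR mice, 6–8 weeks old (N=3 per group), with a carotid artery cannula implanted one day before dosing. Dosed at 5 mg/kg in NMP:PEG300:water (1:4:5) as an IV bolus or by oral gavage. Blood drawn at 2–360 min; plasma protein-precipitated with acetonitrile containing internal standard, assayed by LC/MS/MS; noncompartmental analysis.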

[4] = tested on: DU-145; assay: Mitotoic arrest in human DU145 cells assessed as appearance of abnormal spindles at 25 nM after 24 hrs by FITC and propidium iodide staining-based confocal laser microscopic analysis; assay type: functional, cell-based
Procedure, shortened: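 DU145 cells on glass coverslips were treated with 0.025 μM compound or DMSO for 24 h and fixed in 4% paraformaldehyde. After blocking and permeabilizing in PBS with 10% FBS and 0.1% Triton X-100, they were stained with FITC anti-α-tubulin (DM1A) for 1 h at 37 °C and with propidium iodide 1 μg/mL. Imaging was by confocal microscopy, 60× objective, as z-sections.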

[5] = tested on: DU-145; assay: Cell cycle arrest in human DU145 cells assessed as accumulation at G2/M phase at 0.005 uM after 24 hrs by propidium iodide staining-based FACS flow cytometric analysis; assay type: functional; procedure, shortened: as §1
[6] = tested on: Plasma; assay: Plasma protein binding in human at 10 to 50 uM by equilibrium dialysis; assay type: ADME, cell-free
[7] = tested on: DU-145; assay: Cell cycle arrest in human DU145 cells assessed as accumulation at G2/M phase after 24 hrs by propidium iodide staining-based FACS flow cytometric analysis; assay type: functional; procedure, shortened: as §1
[8] = tested on: NCI-H417; assay: Cytotoxicity against human NCI-N417 cells after 96 hrs by trypan blue exclusion assay; assay type: functional; settings: NCI-H417, 96 h
Procedure, shortened: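 Cells grown in DMEM or RPMI with 10% FBS and 1 unit/mL penicillin-streptomycin, seeded in 12-well dishes at 2.5 ×10⁴ cells/mL/well. Compound added 24 h later at various concentrations. Viable cells counted by trypan blue exclusion from duplicate wells after 96 h. Value taken from dose-response curves of two independent experiments.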

[9] = tested on: CCRF-CEM; assay: Resistance factor, ratio of GI50 for multidrug-resistant human CEM/C2 cells to GI50 for human CEM cells; assay type: functional
[10] = tested on: DU-145; assay: Induction of apoptosis in human DU145 cells assessed as increase in PARP cleavage at 10 to 20 nM after 24 to 72 hrs by Western blotting analysis; assay type: functional, cell-based
Procedure, shortened: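 DU145 cells were plated at 1.0×10⁶ per plate and treated 24 h later with DMSO or increasing concentrations, then harvested at set time points. Cells were lysed in 0.1% Triton X-100 buffer with protease inhibitors. Equal protein was run on 10% SDS-PAGE, blotted with anti-PARP and detected with IRDye 800 secondary on Odyssey.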

[11] = tested on: BT-20; assay: Antitumor activity against human BT20 cells xenografted in NCR-nu/nu mouse assessed as reduction in tumor volume at 20 mg/kg, ip treated 3 times a week for 2 weeks measured on alternate days for 14 days; assay type: functional, organism-based; set-up: dose 20 mg/kg
Procedure, shortened: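 Female athymic NCr-nu/nu mice were implanted subcutaneously in the hind leg with 0.5–1.0×10⁷ BT20 cells. Mice were paired once tumours reached about 100–150 mm³ (vehicle N=7, treated N=8). Dosing was 20 mg/kg IP in DMSO (0.1 mL), 3×/week for 2 weeks. Calipers measured two dimensions; volume = L×S²×π/6. Body weight was recorded at each measurement.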

[12] = tested on: K562; assay: Cytotoxicity against human K562 cells after 96 hrs by trypan blue exclusion assay; assay type: functional, cell-based
Procedure, shortened: (§2)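 Cells were grown in DMEM or RPMI with 10% FBS and plated at 2.5×10⁴ cells/well in 12-well dishes. Compounds were added 24 h later at various concentrations. After 96 h, viable cells were counted by trypan blue exclusion from duplicate wells. Results are the mean of two independent experiments.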

[13] = tested on: MIA PaCa-2; assay: Antitumor activity against human MIAPaCa2 cells assessed as inhibition of anchorage-independent growth after 3 weeks by NBT staining-based soft agar assay; assay type: functional, cell-based
Procedure, shortened: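 MIA-PaCa-2 cells (1.0×10⁵) in growth medium with compound were mixed into 0.4% Noble top agar over a 0.8% bottom layer. Each concentration was plated in triplicate. Plates were incubated 3 weeks at 37 °C, 5% CO₂, then stained with 0.05% nitroblue tetrazolium for 48 h and photographed.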

[14] = Cytotoxicity against human NAMALWA cells after 96 hrs by trypan blue exclusion assay; assay type: functional; settings: NAMALVA; procedure, shortened: as §2
[15] = Growth inhibition of multidrug-resistant human MES-SA/Dx5 cells; assay type: functional
[16] = tested on: Plasma; assay: Plasma protein binding in dog at 10 to 50 uM by equilibrium dialysis; assay type: ADME, cell-free, Canis lupus familiaris
[17] = tested on: DU-145; assay: Mitotoic arrest in human DU145 cells assessed as rosette of condensed DNA without mitotic spindle at 25 nM after 24 hrs by FITC and propidium iodide staining-based confocal laser microscopic analysis; assay type: functional, cell-based
Procedure, shortened: (§3)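 DU145 cells grown on glass coverslips, exposed to 0.025 μM for 24 h, fixed in 4% paraformaldehyde, permeabilized in PBS with 10% FBS/0.1% Triton X-100, stained with FITC-conjugated anti-α-tubulin (DM1A, 1 h, 37 °C) and propidium iodide (1 μg/mL, 5 min), then imaged by confocal microscopy (60× objective, XYZ-sectioning); DMSO-treated cells as vehicle.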

[18] = tested on: Mus musculus; assay: Elimination half life in ICR mouse at 5 mg/kg, iv by LC-MS/MS analysis; assay type: ADME, organism-based; set-up: dose 5 mg/kg, route intravenous; settings: in vivo
Procedure, shortened: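 Male ICR mice, 6–8 weeks old, N=3 per group. Single 5 mg/kg dose in NMP:PEG300:water (1:4:5 v/v), given as IV bolus or oral gavage. Serial arterial blood was drawn through a carotid cannula at 2–360 min. Plasma was protein-precipitated with acetonitrile containing internal standard and assayed by LC/MS/MS. Parameters were derived by noncompartmental analysis.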

[19] = tested on: Liver; assay: Metabolic stability in human liver S9 fraction assessed as compound remaining at 10 uM after 1 hr by LC-MS/MS analysis; assay type: ADME, subcellular; settings: s9, 1 h
Procedure, shortened: (§4)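 Compound at 10 μM was incubated with rat, dog or human liver S9 fraction (1 mg/mL) for 0, 30 and 60 min. Parent remaining at 1 h was quantified by LC-MS/MS.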

[20] = tested on: Liver; assay: Metabolic stability in dog liver S9 fraction assessed as compound remaining at 10 uM after 1 hr by LC-MS/MS analysis; assay type: ADME, subcellular, Canis lupus familiaris; settings: s9, 1 h; procedure, shortened: as §4
[21] = tested on: DU-145; assay: Mitotoic arrest in human DU145 cells assessed as misalignment of chromosomes at 25 nM after 24 hrs by FITC and propidium iodide staining-based confocal laser microscopic analysis; assay type: functional, cell-based; procedure, shortened: as §3

With `COc1cc(OC)c(/C=C/S(=O)(=O)Nc2ccc(OC)c(N)c2)c(OC)c1` the Activity [1] was “Active”, the Activity [2] was “Active” and the Vdss [3] was 2.13 L/kg. For the same molecule, the Activity [4] was “Active”, the Activity [5] was “Active” and the PPB [6] was 99.67%. For the same molecule, the Activity [7] was “Dose-dependent effect”, the GI50 [8] was 4 nM and the RatioGI50 [9] was 1. For the same molecule, the Activity [10] was “Active”, the Activity [11] was “Active” and the Activity [12] was “Dose-dependent effect”. For the same molecule, the GI50 ([12]; K562, 96 h) was 3 nM, the pIC50 ([12]; K562, 96 h) was 8.52 and the inhibition [13] was “Dose-dependent effect”. It also gave a GI50 [14] of 8 nM, a GI50 [15] of 10 nM and a PPB [16] of 98.48%. The Activity [17] was “Active”, the “beta t1/2” value [18] was 1.7 h and the Stability [19] was 20%. For the same molecule, the Stability [20] was 57% and the Activity [21] was “Active”.
